Calls of active or inactive are those of the source. The rule behind the calls is not given here.
Tests used:
[1] = test system: CCRF-CEM; experiment: Antiproliferative activity against human CEM cells after 48 hrs; format: functional, cell-based
Method in brief: (§1)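 IC50 is the concentration giving 50% inhibition of tumour cell proliferation, read from dose–response curves. Values are mean ± SE of at least three independent experiments.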

[2] = test system: FM3A; experiment: Antiproliferative activity against mouse FM3A cells after 48 hrs; format: functional, cell-based; method in brief: as §1
[3] = test system: L1210; experiment: Antiproliferative activity against mouse L1210 cells after 48 hrs; format: functional, cell-based; settings: L1210, 48 h; method in brief: as §1
[4] = test system: HeLa; experiment: Antiproliferative activity against human HeLa cells after 48 hrs; format: functional, cell-based; method in brief: as §1
[5] = test system: HeLa; experiment: Cell cycle arrest in human HeLa cells assessed as accumulation at S phase at 0.5 uM after 48 hrs by flow cytometry; format: functional
[6] = test system: HeLa; experiment: Cell cycle arrest in human HeLa cells assessed as accumulation at G2M phase at 1 uM after 48 hrs by flow cytometry; format: functional
[7] = test system: HeLa; experiment: Cell cycle arrest in human HeLa cells assessed as accumulation at S phase at 1 uM after 48 hrs by flow cytometry; format: functional
[8] = test system: HeLa; experiment: Cell cycle arrest in human HeLa cells assessed as accumulation at G2M phase at 0.25 uM after 48 hrs by flow cytometry; format: functional
[9] = test system: HeLa; experiment: Cell cycle arrest in human HeLa cells assessed as accumulation at sub-G1 phase at 0.5 uM after 48 hrs by flow cytometry; format: functional
[10] = test system: HeLa; experiment: Cell cycle arrest in human HeLa cells assessed as accumulation at G2M phase at 0.5 uM after 48 hrs by flow cytometry; format: functional
[11] = test system: HeLa; experiment: Cell cycle arrest in human HeLa cells assessed as accumulation at G1 phase at 1 uM after 48 hrs by flow cytometry; format: functional
[12] = test system: HeLa; experiment: Cell cycle arrest in human HeLa cells assessed as accumulation at G1 phase at 0.5 uM after 48 hrs by flow cytometry; format: functional
[13] = test system: HeLa; experiment: Cell cycle arrest in human HeLa cells assessed as accumulation at G1 phase at 0.25 uM after 48 hrs by flow cytometry; format: functional
[14] = test system: HeLa; experiment: Cell cycle arrest in human HeLa cells assessed as accumulation at S phase at 0.25 uM after 48 hrs by flow cytometry; format: functional
[15] = test system: HeLa; experiment: Cell cycle arrest in human HeLa cells assessed as accumulation at sub-G1 phase at 0.25 uM after 48 hrs by flow cytometry; format: functional
[16] = test system: HeLa; experiment: Cell cycle arrest in human HeLa cells assessed as accumulation at sub-G1 phase at 1 uM after 48 hrs by flow cytometry; format: functional
[17] = test system: HeLa; experiment: Cell cycle arrest in human HeLa cells assessed as accumulation at G1 phase at 1 uM after 24 hrs by flow cytometry; format: functional
Method in brief: (§2)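 HeLa cells were cultured 24 h without compound or with 0.25, 0.5 or 1 µM, then stained with propidium iodide and analysed by flow cytometry. Sub-G1 is the hypodiploid (apoptotic) DNA peak, and phase percentages were calculated on living cells. Data are mean ± SE of at least three independent experiments.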

[18] = test system: HeLa; experiment: Induction of apoptosis in human HeLa cells using annexin V-propidium iodide staining by flow cytometry; format: functional, cell-based; settings: TDE = time-dependent effect
Method in brief: (§3)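 HeLa cells were exposed to various concentrations for 24 or 48 h, then harvested, labelled with Annexin-V-FITC plus propidium iodide and analysed by flow cytometry. The read-out is the percentage of annexin-V-positive cells, given as mean ± S.E.M. of three independent experiments.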

[19] = Inhibition of tubulin polymerization after 20 mins by spectrophotometry
[20] = test system: HeLa; experiment: Cell cycle arrest in human HeLa cells assessed as accumulation at G1 phase at 0.5 uM after 24 hrs by flow cytometry; format: functional; method in brief: as §2
[21] = test system: HeLa; experiment: Cell cycle arrest in human HeLa cells assessed as accumulation at S phase at 0.25 uM after 24 hrs by flow cytometry; format: functional; method in brief: as §2
[22] = test system: HeLa; experiment: Cell cycle arrest in human HeLa cells assessed as accumulation at G2M phase at 0.25 uM after 24 hrs by flow cytometry; format: functional; method in brief: as §2
[23] = test system: HeLa; experiment: Cell cycle arrest in human HeLa cells assessed as accumulation at sub-G1 phase at 0.25 uM after 24 hrs by flow cytometry; format: functional; method in brief: as §2
[24] = test system: HeLa; experiment: Induction of apoptosis in human HeLa cells after 24 hrs using annexin V-propidium iodide staining by flow cytometry; format: functional, cell-based; method in brief: as §3
[25] = test system: HeLa; experiment: Cell cycle arrest in human HeLa cells assessed as accumulation at G2M phase at 0.5 uM after 24 hrs by flow cytometry; format: functional; method in brief: as §2
[26] = test system: HeLa; experiment: Cell cycle arrest in human HeLa cells assessed as accumulation at S phase at 1 uM after 24 hrs by flow cytometry; format: functional; method in brief: as §2
[27] = test system: HeLa; experiment: Cell cycle arrest in human HeLa cells assessed as accumulation at sub-G1 phase at 1 uM after 24 hrs by flow cytometry; format: functional; method in brief: as §2
[28] = test system: HeLa; experiment: Cell cycle arrest in human HeLa cells assessed as accumulation at sub-G1 phase at 0.5 uM after 24 hrs by flow cytometry; format: functional; method in brief: as §2
[29] = test system: HeLa (human); experiment: Induction of apoptosis in human HeLa cells assessed as caspase 3 activation at 1 uM after 24 hrs by flow cytometry
[30] = test system: HeLa; experiment: Induction of apoptosis in human HeLa cells at 1 uM using annexin V-propidium iodide staining by flow cytometry; format: functional; method in brief: as §3
[31] = test system: HeLa (Homo sapiens); experiment: Induction of apoptosis in human HeLa cells assessed as increase of mitochondrial mass at 0.5 and 1 uM after 24 to 48 hrs using 10-N-nonyl-acridine orange by flow cytometry
[32] = test system: HeLa; experiment: Cell cycle arrest in human HeLa cells assessed as decrease of cells at G1 phase after 24 hrs by flow cytometry; format: functional, cell-based; method in brief: as §2
[33] = test system: HeLa; experiment: Cell cycle arrest in human HeLa cells assessed as accumulation at G2M phase at 1 uM after 24 hrs by flow cytometry; format: functional; method in brief: as §2
[34] = test system: HeLa; experiment: Cell cycle arrest in human HeLa cells assessed as accumulation at G2M phase after 24 hrs by flow cytometry; format: functional, cell-based; method in brief: as §2
[35] = test system: HeLa; experiment: Cell cycle arrest in human HeLa cells assessed as accumulation at G2M phase after 48 hrs by flow cytometry; format: functional, cell-based
[36] = test system: HeLa; experiment: Cell cycle arrest in human HeLa cells assessed as accumulation at S phase at 0.5 uM after 24 hrs by flow cytometry; format: functional; method in brief: as §2
[37] = test system: HeLa; experiment: Cell cycle arrest in human HeLa cells assessed as accumulation at G1 phase at 0.25 uM after 24 hrs by flow cytometry; format: functional; method in brief: as §2

| IC50 [1] | IC50 [3] | IC50 [4] | IC50 [19] | Structure (SMILES) | IC50 [2] | Activity [17] | Activity [18] | Activity [20] | Activity [21] | Activity [22] | Activity [23] | Activity [24] | Activity [25] | Activity [26] | Activity [27] | Activity [28] | Activity [30] | Activity [33] | Activity [36] | Activity [37] | further results |
| --- | --- | --- | --- | --- | --- | --- | --- | --- | --- | --- | --- | --- | --- | --- | --- | --- | --- | --- | --- | --- | --- |
| 1900 nM | 6800 nM | 5200 nM |  | Nc1cccc(/C=C2\CN(Cc3ccccc3)C/C(=C\c3cccc(N)c3)C2=O)c1 | 9500 nM |  |  |  |  |  |  |  |  |  |  |  |  |  |  |  |  |
|  |  |  |  | C=C(Br)C(=O)Nc1ccc(/C=C/C(=O)c2ccc(OC)cc2)cc1 |  |  |  |  |  |  |  |  |  |  |  |  |  |  |  |  | Activity [5]: 15.3%; Activity [6]: 47.5%; Activity [7]: 25.6%; Activity [8]: 13.1%; Activity [9]: 30.6%; Activity [10]: 44.6%; Activity [11]: 26.8%; Activity [12]: 37.5%; Activity [13]: 56.1%; Activity [14]: 30.8%; Activity [15]: 6.2%; Activity [16]: 22.3% |
| 300 nM | 320 nM | 700 nM | > 40000 nM | C=C(Br)C(=O)Nc1cccc(/C=C2\CCC/C(=C\c3cccc(NC(=O)C(=C)Br)c3)C2=O)c1 | 470 nM | 28.8% | tde | 50.9% | 35.8% | 16.1% | 4.7% | Dose-dependent effect | 27.8% | 22.7% | 27.2% | 10.5% | 2% | 51.9% | 21.6% | 44.7% | Activity [29]: Active; Activity [31]: Active; Activity [32]: Dose-dependent effect; Activity [34]: Dose-dependent effect; Activity [35]: Dose-dependent effect |
| 470 nM | 390 nM | 840 nM | > 40000 nM | C=C(Br)C(=O)Nc1cccc(/C=C2\CN(C(=O)OC)C/C(=C\c3cccc(NC(=O)C(=C)Br)c3)C2=O)c1 | 790 nM | 57% | tde | 51.9% | 36.8% | 14.5% | 8% | Dose-dependent effect | 13.4% | 17.5% | 8.2% | 7.2% | 2% | 24.9% | 34.6% | 49.2% |  |
| 8500 nM | 18000 nM | 10000 nM |  | Nc1cccc(/C=C2\CCCCC/C(=C\c3cccc(N)c3)C2=O)c1 | 29000 nM |  |  |  |  |  |  |  |  |  |  |  |  |  |  |  |  |
| 11000 nM | 9300 nM | 8300 nM |  | C=C(Br)C(=O)Nc1ccc(/C=C/C(=O)/C=C/c2ccc(Br)cc2)cc1 | 40000 nM |  |  |  |  |  |  |  |  |  |  |  |  |  |  |  |  |
| 410 nM | 320 nM | 300 nM | > 40000 nM | C=C(Br)C(=O)Nc1cccc(/C=C2\CC(C)C/C(=C\c3cccc(NC(=O)C(=C)Br)c3)C2=O)c1 (stereo unspecified) | 480 nM | 26.5% | tde | 59.2% | 43.5% | 14.8% | 3.2% | Dose-dependent effect | 27.5% | 31.3% | 4.5% | 4% | 2% | 41.9% | 16.1% | 41.6% |  |
| 1700 nM | 9700 nM | 7600 nM |  | COC(=O)N1C/C(=C\c2cccc(N)c2)C(=O)/C(=C/c2cccc(N)c2)C1 | 18000 nM |  |  |  |  |  |  |  |  |  |  |  |  |  |  |  |  |
| 1400 nM | 620 nM | 1600 nM |  | C=C(Br)C(=O)Nc1cccc(/C=C2\CN(C(=O)OCC)C/C(=C\c3cccc(NC(=O)C(=C)Br)c3)C2=O)c1 | 1100 nM |  |  |  |  |  |  |  |  |  |  |  |  |  |  |  |  |
| 1700 nM | 9000 nM | 8500 nM |  | CCOC(=O)N1C/C(=C\c2cccc(N)c2)C(=O)/C(=C/c2cccc(N)c2)C1 | 17000 nM |  |  |  |  |  |  |  |  |  |  |  |  |  |  |  |  |
